Source: ChEMBL document CHEMBL1125455, “Novel anthraquinone inhibitors of human leukocyte elastase and cathepsin G” (J Med Chem, 1992)
pIC50, pKi: −log10 of the molar value. Calls of active or inactive are those of the source. The rule behind the calls is not given here.

Experiments:
[1] = target: T1, Neutrophil elastase (Homo sapiens, UniProt P08246); assay: HLE-inhibitor (Human Leukocyte Elastase) dissociation constant determined by using Dixon Plot
T1 sequence (P08246 whole entry): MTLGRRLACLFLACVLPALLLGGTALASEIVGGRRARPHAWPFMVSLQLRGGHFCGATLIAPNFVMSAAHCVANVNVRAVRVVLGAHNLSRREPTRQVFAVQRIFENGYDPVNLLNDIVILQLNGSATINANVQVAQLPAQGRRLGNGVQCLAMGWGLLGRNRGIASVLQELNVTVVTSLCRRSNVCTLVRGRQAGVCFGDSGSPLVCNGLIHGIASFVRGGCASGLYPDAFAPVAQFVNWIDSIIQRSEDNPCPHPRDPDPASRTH

[2] = target: T1, Neutrophil elastase; assay: In vitro inhibition of human leukocyte elastase.
[3] = target: T2, Cathepsin G (Homo sapiens, UniProt P08311); assay: Compound was tested for the enzyme inhibitory activity against Cathepsin G
T2 sequence (P08311 whole entry): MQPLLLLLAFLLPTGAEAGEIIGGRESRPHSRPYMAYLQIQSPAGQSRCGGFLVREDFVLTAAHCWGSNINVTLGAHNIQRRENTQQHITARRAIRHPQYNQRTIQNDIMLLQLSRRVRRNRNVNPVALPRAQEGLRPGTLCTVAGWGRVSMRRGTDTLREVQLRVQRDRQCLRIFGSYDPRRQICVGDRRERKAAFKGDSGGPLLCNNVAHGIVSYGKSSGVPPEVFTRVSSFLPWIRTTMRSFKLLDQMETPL

[4] = target: T1, Neutrophil elastase; assay: Compound was tested for the enzyme inhibitory activity against Human Leukocyte elastase
[5] = target: T2, Cathepsin G; assay: Compound was tested for the enzyme inhibitory activity against Cathepsin G (CatG); NI = no inhibition
[6] = target: T2, Cathepsin G; assay: Compound was tested for the enzyme inhibitory activity against Cathepsin G; NI = no inhibition
[7] = target: T3, Neutrophil elastase (Homo sapiens) (UniProt P08246); assay: Inhibitory activity against Human Leukocyte Elastase (HLE) at 61 uM concentration
T3 sequence (whole entry): T1 sequence (P08246 whole entry)

[8] = target: T4, Chymotrypsin-like elastase family member 2A (Sus scrofa) (UniProt P08419); assay: Inhibitory activity against Porcine Pancreatic Elastase (PPE) at 61 uM concentration; NI = no inhibition
T4 sequence (whole entry): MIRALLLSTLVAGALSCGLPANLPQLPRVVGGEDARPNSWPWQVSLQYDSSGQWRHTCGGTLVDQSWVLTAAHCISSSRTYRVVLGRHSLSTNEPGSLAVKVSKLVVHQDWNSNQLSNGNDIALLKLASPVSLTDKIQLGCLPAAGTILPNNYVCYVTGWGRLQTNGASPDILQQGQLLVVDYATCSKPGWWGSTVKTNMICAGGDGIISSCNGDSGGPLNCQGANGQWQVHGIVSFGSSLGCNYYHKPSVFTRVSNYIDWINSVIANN

[9] = target: Chymotrypsinogen A (Bos taurus) (UniProt P00766); assay: Inhibitory activity against Chymotrypsinogen at 61 uM concentration
[10] = target: T5, Cathepsin G (Homo sapiens) (UniProt P08311); assay: Inhibitory activity against Cathepsin G (CatG) at 61 uM concentration; NI = no inhibition
T5 sequence (whole entry): T2 sequence (P08311 whole entry)

[11] = target: T4, Chymotrypsin-like elastase family member 2A (Sus scrofa); assay: Inhibitory activity against Porcine Pancreatic Elastase (PPE) at 56 uM concentration; NI = no inhibition
[12] = target: Chymotrypsinogen A (Bos taurus) (UniProt P00766); assay: Inhibitory activity against Chymotrypsinogen at 56 uM concentration; NI = no inhibition
[13] = target: T5, Cathepsin G (Homo sapiens); assay: Inhibitory activity against Cathepsin G (CatG) at 56 uM concentration; NI = no inhibition
[14] = target: T3, Neutrophil elastase (Homo sapiens); assay: Inhibitory activity against Human Leukocyte Elastase (HLE) at 56 uM concentration; NI = no inhibition
[15] = target: T3, Neutrophil elastase (Homo sapiens); assay: Inhibitory activity against Human Leukocyte Elastase (HLE) at 59 uM concentration
[16] = target: T4, Chymotrypsin-like elastase family member 2A (Sus scrofa); assay: Inhibitory activity against Porcine Pancreatic Elastase (PPE) at 59 uM concentration; NI = no inhibition
[17] = target: T1, Neutrophil elastase; assay: Compound was tested for the enzyme inhibitory activity against Human Leukocyte Elastase (HLE); NI = no inhibition
[18] = target: T2, Cathepsin G; assay: Inhibition of Cathepsin G (CatG)
[19] = target: T1, Neutrophil elastase; assay: Compound was tested for the enzyme inhibitory activity against Human Leukocyte Elastase (HLE)
[20] = target: Chymotrypsinogen A (Bos taurus) (UniProt P00766); assay: Inhibitory activity against Chymotrypsinogen at 30 uM concentration
[21] = target: T4, Chymotrypsin-like elastase family member 2A (Sus scrofa); assay: Inhibitory activity against Porcine Pancreatic Elastase (PPE) at 30 uM concentration
[22] = target: T5, Cathepsin G (Homo sapiens); assay: Inhibitory activity against Cathepsin G (CatG) at 30 uM concentration; NI = no inhibition
[23] = target: T3, Neutrophil elastase (Homo sapiens); assay: Inhibitory activity against Human Leukocyte Elastase (HLE) at 30 uM concentration
[24] = target: T5, Cathepsin G (Homo sapiens); assay: Inhibitory activity against Cathepsin G (CatG) at 86 uM concentration
[25] = target: T4, Chymotrypsin-like elastase family member 2A (Sus scrofa); assay: Inhibitory activity against Porcine Pancreatic Elastase (PPE) at 86 uM concentration; NI = no inhibition
[26] = target: T3, Neutrophil elastase (Homo sapiens); assay: Inhibitory activity against Human Leukocyte Elastase (HLE) at 86 uM concentration; NI = no inhibition
[27] = target: T4, Chymotrypsin-like elastase family member 2A (Sus scrofa); assay: Inhibitory activity against Porcine Pancreatic Elastase (PPE) at 70 uM concentration; NI = no inhibition
[28] = target: T3, Neutrophil elastase (Homo sapiens); assay: Inhibitory activity against Human Leukocyte Elastase (HLE) at 70 uM concentration; NI = no inhibition
[29] = target: Chymotrypsinogen A (Bos taurus) (UniProt P00766); assay: Inhibitory activity against Chymotrypsinogen at 70 uM concentration; NI = no inhibition; conditions: Sus scrofa
[30] = target: T5, Cathepsin G (Homo sapiens); assay: Inhibitory activity against Cathepsin G (CatG) at 70 uM concentration
[31] = target: T4, Chymotrypsin-like elastase family member 2A (Sus scrofa); assay: Inhibitory activity against Porcine Pancreatic Elastase (PPE) at 63 uM concentration
Outline: (§1)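 Percent inhibition of enzyme activity at a single inhibitor concentration. Assays run at 25 °C in 0.1 M HEPES, 0.5 M NaCl, pH 7.5, with 9-11% DMSO. The method otherwise follows an earlier report.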

[32] = target: T5, Cathepsin G (Homo sapiens); assay: Inhibitory activity against Cathepsin G (CatG) at 63 uM concentration; outline: as §1
[33] = target: T3, Neutrophil elastase (Homo sapiens); assay: Inhibitory activity against Human Leukocyte Elastase (HLE) at 63 uM concentration; outline: as §1
[34] = target: Chymotrypsinogen A (Bos taurus) (UniProt P00766); assay: Inhibitory activity against Chymotrypsinogen at 63 uM concentration; outline: as §1

CCCCCCc1ccc2c(c1OC(=O)OCCCC)C(=O)c1c(OC(=O)OCCCC)cccc1C2=O
pKi [1]: 6.37 | pIC50 [2]: 5.68

CCCCCCc1ccc2c(c1O)C(=O)c1c(OC)cccc1C2=O
pIC50 [3]: < 4.22 | pIC50 [4]: 5.22

COc1cccc2c1C(=O)c1c(ccc(CC(C)C)c1OC(C)=O)C2=O
IC50 [5]: No inhibition

O=C1c2ccccc2C(=O)c2c1ccc(Cc1ccccc1)c2O
IC50 [6]: Not Active | pIC50 [4]: 5.18

CC(=O)OCc1cc(OC(C)=O)c2c(c1)C(=O)c1cccc(OC(C)=O)c1C2=O
inhibition [7]: 30% | inhibition [8]: inactive | inhibition [9]: 3% | inhibition [10]: inactive

CC(=O)Oc1cccc2c1C(=O)c1c(OC(C)=O)cc(C)cc1C2=O
inhibition [11]: inactive | inhibition [12]: inactive | inhibition [13]: inactive | inhibition [14]: inactive

CC(=O)Oc1cccc2c1C(=O)c1c(OC(C)=O)cc(CBr)cc1C2=O
inhibition [15]: 33% | inhibition [16]: inactive

C=CCc1ccc2c(c1OC)C(=O)c1c(OC)cccc1C2=O
IC50 [17]: Not Active | pIC50 [18]: < 4.22

CCCc1ccc2c(c1O)C(=O)c1c(OC)cccc1C2=O
pIC50 [18]: < 4.22 | pIC50 [2]: 5.06

CCCCOC(=O)Oc1cc(C)cc2c1C(=O)c1c(OC(=O)OCCCC)cc(OCCC)cc1C2=O
pKi [1]: 6.82 | pIC50 [19]: 5.74

COc1cccc2c1C(=O)c1c(ccc(CC3CO3)c1O)C2=O (stereo not given)
IC50 [17]: Not Active | IC50 [5]: Not Active

COc1cc(OC)c2c(c1)C(=O)c1cc(C)cc(OC)c1C2=O
inhibition [20]: 6% | inhibition [21]: 4% | inhibition [22]: inactive | inhibition [23]: 16%

Cc1ccc2c(c1O)C(=O)c1c(O)cccc1C2=O
pIC50 [2]: 5.00

Cc1ccc2c(c1)C(=O)c1ccccc1C2=O [TECTOQUINONE]
IC50 [5]: Not Active | pIC50 [2]: 4.41

COc1cccc2c1C(=O)c1c(ccc(Cc3ccccc3)c1O)C2=O
IC50 [5]: No inhibition | pIC50 [2]: 5.17

COc1cccc2c1C(=O)c1c(ccc(Cc3ccccc3)c1OC(C)=O)C2=O
IC50 [17]: Not Active | IC50 [5]: Not Active

CCc1ccc2c(c1)C(=O)c1ccccc1C2=O
IC50 [5]: Not Active

O=C(O)c1cc(O)c2c(c1)C(=O)c1cccc(O)c1C2=O
inhibition [24]: 22% | inhibition [25]: inactive | inhibition [26]: inactive

CC(=O)Oc1cccc2c1C(=O)c1c(OC(C)=O)cc(C(=O)O)cc1C2=O
inhibition [27]: inactive | inhibition [28]: inactive | inhibition [29]: inactive | inhibition [30]: 5%

CCCCOC(=O)Oc1cc(C)cc2c1C(=O)c1c(OC(=O)OCCCC)cc(OC)cc1C2=O
pKi [1]: 5.55 | pIC50 [19]: 5.60

O=C1c2cccc(O)c2C(=O)c2c(O)cc(CO)cc21
inhibition [31]: 18% | inhibition [32]: 3% | inhibition [33]: 21% | inhibition [34]: 13%
